pIC50, pKd: −log10 of the molar value. Like-named read-outs stand apart in the source and are kept apart here.
How the values were obtained:
ERK5 [1] = target: T1, ERK5 (Homo sapiens, UniProt Q13164); test: ERK5 KINOMEscan binding assay
[2] = target: T2, purified, recombinant DCLK1 kinase domain (Homo sapiens, UniProt O15075); test: DCLK1 isothermal titration calorimetry; assay type: binding
T2 sequence (O15075 351-689 isoform O15075-2): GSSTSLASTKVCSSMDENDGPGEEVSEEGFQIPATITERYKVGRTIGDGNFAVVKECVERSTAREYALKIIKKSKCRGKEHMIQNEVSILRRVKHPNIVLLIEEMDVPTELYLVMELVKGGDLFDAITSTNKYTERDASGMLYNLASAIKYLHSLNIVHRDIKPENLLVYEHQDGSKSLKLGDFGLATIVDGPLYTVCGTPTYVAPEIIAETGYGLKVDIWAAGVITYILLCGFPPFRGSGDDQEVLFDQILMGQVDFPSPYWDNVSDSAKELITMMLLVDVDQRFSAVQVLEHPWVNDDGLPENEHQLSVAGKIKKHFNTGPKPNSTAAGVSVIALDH

zebrafish = test: Toxicity evaluation during zebrafish embryonic development; assay type: in vivo; conditions: days 1 to 8 post-fertilization, in fish water at concentrations up to 10 μM
[3] = Maximum dose tolerability evaluation in mice; assay type: in vivo, C57B6/6J mice; conditions: doses up to 100 mg/kg, oral gavage daily for two weeks, no adverse effects, no loss of body weight
rat hippocampal neurons = test: Rat primary hippocampal neuron viability; assay type: cell-based; conditions: concentrations up to 10 μM, 24 hours
Method in brief: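 Rat primary hippocampal neurons on poly-L-lysine-coated coverslips were treated at DIV6 for 24 h with DMSO or test compound. They were then fixed in glutaraldehyde-containing cytoskeleton buffer with Triton X-100, followed by NaBH4, permeabilized in TBS with 0.5% Triton X-100, and processed for immunofluorescence.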

BRD4 = BRD4 (Homo sapiens, UniProt O60885); test: BRD4 AlphaScreen assay; assay type: binding
ERK5 [4] = target: T1, ERK5; test: ERK5 32P-ATP kinase assay; assay type: biochemical; conditions: ERK5 kinase assay IC50, 32P-ATP; Table 1
PATU-8988T cells = test: Cell viability, 2D-adherent monolayer culture, PATU-8988T; assay type: cell-based, human; conditions: 120 h, read-out: PATU-8988T cells 2D monolayer culture IC50
Method in brief: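 PATU-8988T and PATU-8902 cells were plated at 100 cells/well in 50 μL media, either adherent (2D) or in ultra-low attachment spheroid plates (3D), overnight. Test compound was pin-transferred and cells were incubated 120 h. Viability was read by CellTiter-Glo luminescence after 15 min at room temperature. Data were normalized to DMSO-treated wells per cell line and fitted.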

[5] = target: T3, DCLK1-Nluc in HCT116 cells (Homo sapiens, UniProt O15075); test: DCLK1 NanoBRET target engagement assay in HCT116 cells; assay type: cell-based
T3 sequence (O15075 1-729 isoform O15075-2): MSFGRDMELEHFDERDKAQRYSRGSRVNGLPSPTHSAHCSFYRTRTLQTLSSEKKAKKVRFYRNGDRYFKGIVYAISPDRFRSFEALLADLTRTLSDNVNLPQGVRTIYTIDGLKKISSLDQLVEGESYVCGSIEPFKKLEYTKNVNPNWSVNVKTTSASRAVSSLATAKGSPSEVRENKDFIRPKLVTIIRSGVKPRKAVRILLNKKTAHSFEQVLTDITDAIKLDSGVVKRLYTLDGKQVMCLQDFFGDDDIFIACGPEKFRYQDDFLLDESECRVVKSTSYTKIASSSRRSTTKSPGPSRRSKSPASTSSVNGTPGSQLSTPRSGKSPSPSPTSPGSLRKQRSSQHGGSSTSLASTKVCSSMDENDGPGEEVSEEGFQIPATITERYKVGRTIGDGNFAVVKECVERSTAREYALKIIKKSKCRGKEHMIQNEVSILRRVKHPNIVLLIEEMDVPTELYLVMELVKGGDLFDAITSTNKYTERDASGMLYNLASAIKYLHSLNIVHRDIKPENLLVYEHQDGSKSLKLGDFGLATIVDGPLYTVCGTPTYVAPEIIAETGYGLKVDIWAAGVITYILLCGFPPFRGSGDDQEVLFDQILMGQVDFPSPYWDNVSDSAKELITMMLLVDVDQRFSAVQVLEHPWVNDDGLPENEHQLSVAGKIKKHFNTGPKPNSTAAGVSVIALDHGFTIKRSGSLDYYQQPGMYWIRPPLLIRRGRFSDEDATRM

ERK5 [6] = target: T1, ERK5; test: ERK5 cellular kinase assay in HeLa cells; assay type: cell-based

T1 sequence (Q13164 whole entry, the tested form may be a part): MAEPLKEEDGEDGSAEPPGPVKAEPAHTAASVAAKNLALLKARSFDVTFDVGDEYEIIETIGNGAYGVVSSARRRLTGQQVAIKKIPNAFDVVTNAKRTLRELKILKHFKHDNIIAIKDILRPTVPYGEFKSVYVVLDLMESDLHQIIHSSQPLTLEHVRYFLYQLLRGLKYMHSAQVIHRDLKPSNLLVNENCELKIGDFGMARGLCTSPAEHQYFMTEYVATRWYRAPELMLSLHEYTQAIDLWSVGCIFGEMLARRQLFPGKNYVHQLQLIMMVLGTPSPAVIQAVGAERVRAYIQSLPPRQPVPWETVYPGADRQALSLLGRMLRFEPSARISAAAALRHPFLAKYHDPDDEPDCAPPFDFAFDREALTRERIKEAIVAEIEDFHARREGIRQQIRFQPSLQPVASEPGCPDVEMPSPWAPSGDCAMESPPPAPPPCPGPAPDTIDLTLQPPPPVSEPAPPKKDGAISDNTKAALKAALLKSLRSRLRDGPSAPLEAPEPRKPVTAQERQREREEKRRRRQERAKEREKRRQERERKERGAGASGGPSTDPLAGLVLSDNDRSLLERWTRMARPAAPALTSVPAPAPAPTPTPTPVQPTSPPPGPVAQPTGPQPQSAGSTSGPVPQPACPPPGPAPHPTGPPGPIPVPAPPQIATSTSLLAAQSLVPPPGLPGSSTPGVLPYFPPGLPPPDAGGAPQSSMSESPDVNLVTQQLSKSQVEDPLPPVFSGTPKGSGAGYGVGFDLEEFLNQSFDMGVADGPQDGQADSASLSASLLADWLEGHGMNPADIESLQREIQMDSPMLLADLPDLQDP

With `COc1cc(N2CCN(C)CC2)ccc1Nc1ncc2c(n1)N(C)c1ccccc1C(=O)N2CC(F)(F)F` [DCLK1-IN-1] as the compound, how does the pIC50 (ERK5 [1]) read?
The pIC50 was 5.74.

What about the pKd ([2]; ITC Kd, purified recombinant DCLK1 protein, Table 1) of the same compound?
Its pKd is 7.26.

And the pKd ([2]; Kd, ITC, 20 μM DCLK1, 200 μM compound, Supplementary Table 2 and text)?
Its pKd is 6.96.

And the “effect on zebrafish CNS or other organ system development” value (zebrafish)?
Its value is “no discernable effect”.

And the “tolerability (maximum tolerated dose study)” value [3]?
Its value is “well-tolerated”.

What about the “effect on neuronal viability” value (rat hippocampal neurons) of the same compound?
Its value is “no effect on neuronal viability”.

And the pIC50 (BRD4)?
Its pIC50 is under 5.00.

What about the pIC50 (ERK5 [4]) of the same compound?
Its pIC50 is 5.40.

What about the pIC50 (PATU-8988T cells; Homo sapiens, PaTu 8988t) of the same compound?
The pIC50 was under 4.70.

What about the pIC50 [5] of the same compound?
Its pIC50 is 6.55.

And the pIC50 (ERK5 [6])?
Its pIC50 is 5.27.

With `CCOc1cc(N2CCC(O)CC2)ccc1Nc1ncc2c(n1)N(C)c1ccccc1C(=O)N2C` [XMD8-92] as the compound, how does the pIC50 (BRD4; read-out: BRD4 binding assay IC50, AlphaScreen, Table 1) read?
The pIC50 was 5.81.

And the pIC50 (PATU-8988T cells; cell viability, P.R. = partial response)?
Its pIC50 is 5.70.

And the pIC50 ([5]; read-out: DCLK1 cellular assay IC50, nanoBRET, HCT116 cells)?
The pIC50 was 5.94.

From PMC7246176 (Nature chemical biology, 2020)
